Experimental data: ChEMBL document CHEMBL4732226, “Discovery of a potent G-protein-coupled receptor 119 agonist for the treatment of type 2 diabetes” (Bioorg Med Chem, 2021)
Calls of active or inactive are those of the source. The calls are words filed in the database; no cut-off is given here.

How the values were obtained:
Mus musculus = test: Antidiabetic activity in glucose-stimulated db/db mouse assessed as increase in glucose dependent insulin secretion at 50 mg/kg, po after 10 to 30 mins; format: functional, organism-based; details: time 10-30 min
[1] = Tmax in Wistar rat at 10 mg/kg, po up to 24 hrs; format: ADME, organism-based; details: in vivo
In short: (§1)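 Single oral dose at 10 mg/kg given to male Wistar rats and to Beagle dogs; bioavailability also determined in both species.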

[2] = Cmax in Beagle dog at 10 mg/kg, po up to 24 hrs; format: ADME, organism-based, Canis lupus familiaris; set-up: route oral, dose 10 mg/kg, time <=24; details: in vivo; in short: as §1
[3] = Elimination rate constant in Beagle dog at 10 mg/kg, po up to 24 hrs; format: ADME, organism-based, Canis lupus familiaris; details: in vivo; in short: as §1
[4] = Toxicity in male Wistar rat assessed as ratio of heart to body weight at 400 mg/kg, po after 28 days (reference value: 0.333 +/- 0.036); format: organism-based; details: in vivo, 672 h, time 28 day
[5] = Toxicity in female Wistar rat assessed as ratio of heart to body weight at 100 mg/kg, po after 28 days (reference value: 0.38 +/- 0.037); format: organism-based; details: in vivo, 672 h, time 28 day
[6] = Toxicity in male Wistar rat assessed as ratio of spleen to body weight at 100 mg/kg, po after 28 days (reference value: 0.206 +/- 0.026); format: organism-based; details: in vivo, 672 h, time 28 day
[7] = Toxicity in female Wistar rat assessed as ratio of spleen to body weight at 200 mg/kg, po after 28 days (reference value: 0.244 +/- 0.032); format: organism-based; details: in vivo, 672 h, time 28 day
[8] = Toxicity in female Wistar rat assessed as ratio of spleen to body weight at 400 mg/kg, po after 28 days (reference value: 0.244 +/- 0.032); format: organism-based; details: in vivo, 672 h, time 28 day
[9] = Toxicity in female Wistar rat assessed as ratio of adrenals to body weight at 200 mg/kg, po after 28 days (reference value: 0.045 +/- 0.007); format: organism-based; details: in vivo, 672 h, time 28 day
[10] = Toxicity in male Wistar rat assessed as ratio of brain to body weight at 100 mg/kg, po after 28 days (reference value: 0.766 +/- 0.038); format: organism-based; details: in vivo, 672 h, time 28 day
[11] = Toxicity in male Wistar rat assessed as ratio of brain to body weight at 200 mg/kg, po after 28 days (reference value: 0.766 +/- 0.038); format: organism-based; details: in vivo, 672 h, time 28 day
[12] = Toxicity in male Wistar rat assessed as ratio of brain to body weight at 400 mg/kg, po after 28 days (reference value: 0.766 +/- 0.038); format: organism-based; details: in vivo, 672 h, time 28 day
[13] = Toxicity in female Wistar rat assessed as ratio of brain to body weight at 200 mg/kg, po after 28 days (reference value: 1.1 +/- 0.078); format: organism-based; details: in vivo, 672 h, time 28 day
[14] = Toxicity in female Wistar rat assessed as ratio of brain to body weight at 400 mg/kg, po after 28 days (reference value: 1.1 +/- 0.078); format: organism-based; details: in vivo, 672 h, time 28 day
[15] = Toxicity in male Wistar rat assessed as ratio of testes to body weight at 400 mg/kg, po after 28 days (reference value: 1.248 +/- 0.073); format: organism-based; details: in vivo, 672 h, time 28 day
[16] = Toxicity in male Wistar rat assessed as ratio of epididymides to body weight at 400 mg/kg, po after 28 days (reference value: 0.361 +/- 0.028); format: organism-based; details: in vivo, 672 h, time 28 day
[17] = Toxicity in female Wistar rat assessed as ratio of uterus to body weight at 200 mg/kg, po after 28 days (reference value: 0.335 +/- 0.108); format: organism-based; details: in vivo, 672 h, time 28 day
[18] = Toxicity in male Wistar rat assessed as ratio of thymus to body weight at 400 mg/kg, po after 28 days (reference value: 0.148 +/- 0.023); format: organism-based; details: in vivo, 672 h, time 28 day
[19] = Toxicity in female Wistar rat assessed as ratio of thymus to body weight at 100 mg/kg, po after 28 days (reference value: 0.260 +/- 0.025); format: organism-based; details: in vivo, 672 h, time 28 day
[20] = Toxicity in male Wistar rat assessed as globulin level at 100 mg/kg, po after 28 days (reference value: 2.62 +/- 0.12 g/dl); format: organism-based; details: in vivo, 672 h, time 28 day
[21] = Toxicity in male Wistar rat assessed as globulin level at 200 mg/kg, po after 28 days (reference value: 2.62 +/- 0.12 g/dl); format: organism-based; details: in vivo, 672 h, time 28 day
[22] = Toxicity in male Wistar rat assessed as glucose level at 100 mg/kg, po after 28 days (reference value: 89.02 +/- 13.41 mg/dl); format: organism-based; details: in vivo, 672 h, time 28 day
[23] = Toxicity in male Wistar rat assessed as glucose level at 200 mg/kg, po after 28 days (reference value: 89.02 +/- 13.41 mg/dl); format: organism-based; details: in vivo, 672 h, time 28 day
[24] = Toxicity in female Wistar rat assessed as glucose level at 100 mg/kg, po after 28 days (reference value: 78.4 +/- 8.36 mg/dl); format: organism-based; details: in vivo, 672 h, time 28 day
[25] = Toxicity in female Wistar rat assessed as glucose level at 200 mg/kg, po after 28 days (reference value: 78.4 +/- 8.36 mg/dl); format: organism-based; details: in vivo, 672 h, time 28 day
[26] = Toxicity in male Wistar rat assessed as creatinine level at 100 mg/kg, po after 28 days (reference value: 0.61 +/- 0.04 mg/dl); format: organism-based; details: in vivo, 672 h, time 28 day
[27] = Toxicity in female Wistar rat assessed as creatinine level at 400 mg/kg, po after 28 days (reference value: 0.6 +/- 0.04 mg/dl); format: organism-based; details: in vivo, 672 h, time 28 day
[28] = Toxicity in male Wistar rat assessed as ALP level at 200 mg/kg, po after 28 days (reference value: 174.77 +/- 25.42 U/L); format: organism-based; details: in vivo, 672 h, time 28 day
[29] = Toxicity in male Wistar rat assessed as ALP level at 400 mg/kg, po after 28 days (reference value: 174.77 +/- 25.42 U/L); format: organism-based; details: in vivo, 672 h, time 28 day
[30] = Toxicity in male Wistar rat assessed as AST level at 200 mg/kg, po after 28 days (reference value: 119.4 +/- 9.3 U/L); format: organism-based; details: in vivo, 672 h, time 28 day
[31] = Toxicity in female Wistar rat assessed as AST level at 400 mg/kg, po after 28 days (reference value: 128.84 +/- 21.42 U/L); format: organism-based; details: in vivo, 672 h, time 28 day
[32] = Toxicity in male Wistar rat assessed as albumin level at 200 mg/kg, po after 28 days (reference value: 3.56 +/- 0.08 g.dl); format: organism-based; details: in vivo, 672 h, time 28 day
[33] = Toxicity in male Wistar rat assessed as albumin level at 400 mg/kg, po after 28 days (reference value: 3.56 +/- 0.08 g.dl); format: organism-based; details: in vivo, 672 h, time 28 day
[34] = Toxicity in male Wistar rat assessed as urea level at 400 mg/kg, po after 28 days (reference value: 58.14 +/- 9.13 mg/dl); format: organism-based; details: in vivo, 672 h, time 28 day
[35] = Toxicity in female Wistar rat assessed as reduction in body weight at 100 to 400 mg/kg, po after 28 days; format: organism-based; details: in vivo, 672 h, dose 100-400 mg/kg, time 28 day
In short: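 Repeated-dose oral toxicity by gavage in Wistar rats, 10 males and 10 females per group, given 100, 200 or 400 mg/kg once daily for 28 days. Endpoints were clinical signs, mortality, neurobehaviour, food intake, ophthalmic examination and body weight. Animals were sacrificed on day 29 for blood biochemistry, organ-to-body weight ratios and histopathology.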

SMILES: Cc1c(Oc2cccc(/C=C3\SC(=O)NC3=O)c2)ncnc1OC1CCN(C(=O)OC(C)(C)C)CC1
- Activity (Mus musculus): Active
- Tmax [1]: 1.5 h
- Cmax [2]: 1050 ng/mL
- k el at 24 h [3]: 1.11e-05 s⁻¹
- Ratio [4]: 0.338
- Ratio [5]: 0.41
- Ratio [6]: 0.222
- Ratio [7]: 0.242
- Ratio [8]: 0.228
- Ratio [9]: 0.044
- Ratio [10]: 0.83
- Ratio [11]: 0.824
- Ratio [12]: 0.809
- Ratio [13]: 1.114
- Ratio [14]: 1.069
- Ratio [15]: 1.23
- Ratio [16]: 0.365
- Ratio [17]: 0.33
- Ratio [18]: 0.196
- Ratio [19]: 0.241
- Activity [20]: 2.5 g/dL
- Activity [21]: 2.64 g/dL
- Activity [22]: 87.56 mg/dL
- Activity [23]: 75.19 mg/dL
- Activity [24]: 79.83 mg/dL
- Activity [25]: 82.1 mg/dL
- Activity [26]: 0.57 mg/dL
- Activity [27]: 0.6 mg/dL
- Activity [28]: 164.68 U/L
- Activity [29]: 177.44 U/L
- Activity [30]: 116.98 U/L
- Activity [31]: 123.93 U/L
- Activity [32]: 3.61 g/dL
- Activity [33]: 3.54 g/dL
- Activity [34]: 51.15 mg/dL
- Activity [35]: Non-Toxic
